SUMO Mot1 rescue – blocks SUMOylation pathway, rescuing yeast Mot1-301 growth; S. cerevisiae Mot1-301 growth rescue, ATP luminescence, 38.5C; percent above DMSO median, 100 means doubled; growth rescue, % at 18.8 µM; 1% of 320,000 active;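 active = every valid replicate shows activation above 250% relative to neutral control wells; inactive = the rest, any valid replicate at or below 250%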;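 also: OY570 slx delta 5 strain wells were the positive control but not used for scaling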
NALP1 yeast inh – inhibitors of NALP1 inflammasome in yeast | S. cerevisiae NALP1/ASC/caspase-1 growth, X-gal OD620, 72 h | AID 2071 | inhibition, % at 10 µM | 0.61% of 280,000 active; in the data active = inhibition mostly above about 24%, no sharp cut-off; inactive = mostly below about 32%
VIM-2 inhibitor – blocks Pseudomonas aeruginosa VIM-2 metallo-beta-lactamase. purified VIM-2, nitrocefin hydrolysis, epi-absorbance fluorescence. inhibition, % at 5.6 µM. 0.89% of 290,000 active;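 active = inhibition above the mean of all tested compounds plus 3 SD, cutoff set per screening run, cut at about 7.5% in these data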;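 also: red hydrolysis product quenches plate fluorescence so inhibitors raise well fluorescence; 0% = enzyme with DMSO and 100% = DMSO without enzyme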
DNA FID counter – fluorescent intercalator displacement, NS3 helicase counter-screen | DNA fluorescent intercalator displacement, fluorescence | 0.17% of 290,000 active | inhibition, % at 7.9 µM | AID 1845; in the data active = inhibition above about 37%;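 also: 0% = vehicle and 100% = reference compound; higher means more ethidium bromide displaced from hairpin DNA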
UBC9 SUMO inh – inhibitors of human SUMOylation (UBC9); 0.36% of 290,000 active; HTRF SUMOylation assay, SAE1/SAE2 + UBC9, in vitro; inhibition, % at 35 µM; P63279; in the data active = inhibition above about 50%, passing the limit was not always enough
Target sequence (P63279 whole entry, looked up): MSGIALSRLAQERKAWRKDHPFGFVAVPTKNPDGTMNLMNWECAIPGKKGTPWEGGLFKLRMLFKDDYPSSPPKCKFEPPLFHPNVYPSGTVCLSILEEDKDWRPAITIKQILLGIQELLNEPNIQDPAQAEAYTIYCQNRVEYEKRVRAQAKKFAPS
IMP-1 inhibitor – inhibitors of Pseudomonas aeruginosa IMP-1 metallo-beta-lactamase | 0.45% of 290,000 active | inhibition, % at 5.6 µM | purified IMP-1, nitrocefin hydrolysis, epi-absorbance fluorescence;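 active = inhibition above the mean plus 3 SD of all compounds in the same screening run, cut at about 4.5% in these data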;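 also: 0% = IMP-1 with DMSO and 100% = DMSO wells lacking enzyme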
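System – purified recombinant IMP-1 beta-lactamase · Input – IMP-1 dispensed at 0.2 nM · Timing – 15 min preincubation plus 25 min reaction at 25 °C · Signal – Epi-absorbance fluorescence, 480 nm excitation, 530 nm emission · Measure – percent IMP-1 inhibition derived from blank-referenced optical density · Controls – Enzyme-plus-DMSO low control, enzyme-free DMSO high control · Replication – singlicate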
Mot1 SUMO dose – yeast SUMO pathway inhibition in dose response; 2,300 tested, under 10 active; S. cerevisiae Mot1-301 galactose growth, ATP luminescence, 24 h; -100 = growth of slx-deleted rescue strain; AID 493004; growth activity, percent, % at 42 µM; shares compounds with SUMO Mot1 rescue;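 active = Signal drops as the depositor expects, and the fitted half-maximal dose is no more than ten times the top valid tested dose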;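 also: more negative values mean stronger growth rescue toward the control strain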
The depositor's hits bear a star; / = no result shown; + = active, no number; [ ] = remark or other dose. An excerpt weighted towards active compounds, which were near 2.9% of everything screened.

SMILES	SUMO Mot1 rescue	NALP1 yeast inh	VIM-2 inhibitor	DNA FID counter	UBC9 SUMO inh	IMP-1 inhibitor	Mot1 SUMO dose
CN(CC(=O)Nc1sccc1C#N)Cc1ccccc1	487*	24	0	0	-10	-2	0
O=C(CCn1cnnn1)Nc1ccc(Cl)cc1Cl	721*	-2	-2	-2	0	0	1
COc1ccc(Br)cc1CNCC1CCCO1 (centres undefined)	-14	13	1	4	8	-3	/
CCN(CC(=O)Nc1ccc(OC)cc1)CC(=O)Nc1ccc(Cl)cc1F	-3	-3	-2	-17	-8	-2	/
CCN(C(=O)Nc1ccccc1OC)c1c(N)n(Cc2ccccc2)c(=O)[nH]c1=O	471*	-8	-6	-1	11	-5	0
Cc1nc2c3ccccc3nc(NNC(=O)CCC(=O)N3CCCC(C)C3)n2n1 (centres undefined)	455*	-16	-5	-26	-6	-3	0
CCn1c(SCc2nc3ccccc3[nH]2)nnc1-c1cccnc1	635*	2	-5	-4	25	-2	0
CC1=NN(c2cccc(Cl)c2)C(=O)C1	257	/	1	-3	12	-1	/
Cc1ccc(S(=O)(=O)N2CCC[C@H]2C(=O)OCC(=O)N2CCc3ccccc32)cc1	-5	/	/	/	/	/	/
OC(c1ccccc1)(C1CCCCC1)C(CN1CCOCC1)c1ccccc1 (centres undefined)	460*	2	-1	-11	-4	-4	0
CCC(C)n1ncn(-c2ccc(N3CCN(c4ccc(OCC5COC(Cn6cncn6)(c6ccc(Cl)cc6Cl)O5)cc4)CC3)cc2)c1=O (centres undefined)	271	7	-4	0	3	-3	/
Cc1ccccc1OCc1nc2ccccc2c(=O)n1/N=C/c1cn[nH]c1-c1ccccc1	-3	22	-6	-13	-37	-2	/
Cc1ccccc1[C@]1(C)ON(c2ccccc2C(F)(F)F)C1=O	62	/	/	/	/	/	/
COc1cccc(C2/C(=C(/O)c3ccccc3)C(=O)C(=O)N2Cc2ccco2)c1 (centres undefined)	497*	21	0	-13	6	-3	0
COc1ccc(/C=C2\SC(=S)N(CCCC(=O)Nc3cc(C)on3)C2=O)cc1OC	+	6	0	-4	-9	-1	0
CCOC(=O)C1CCN(C(=O)c2ccc3c(c2)NC(=O)/C(=C/c2ccccc2)S3)CC1	405*	16	1	-58	-6	-2	-1
O=C(COC(=O)c1ccc([N+](=O)[O-])o1)Nc1ncc(Cl)cc1Cl	848*	/	/	/	/	/	-1
CC(CN1CCCCCC1)C(=O)NN (centres undefined)	674*	8	-2	-6	14	-2	1
CC1CC(C)(C)NC(=S)N1CCC(=O)N1c2ccccc2CC1C (centres undefined)	103	0	-4	-13	2	-4	/
CC(C)N(Cc1ccccc1)C(=O)/C=C/c1ccccc1[N+](=O)[O-]	-3	10	-4	-5	22	-2	/
O=C(COC(=O)C1CCCCC1)NCCc1ccccc1	/	-6	-2	-14	-11	-3	/
Cc1cc(C)n2c(SCC(C)C)nnc2n1	770*	-12	0	1	23	-2	-1
Cc1ccc(-c2noc(COc3ccccc3C)n2)cc1	/	-7	-1	-6	5	-1	/
Cc1ccccc1C(=O)Nc1ccnn1C1CCN(Cc2cnn(C(C)C)c2)CC1	-3	0	-2	16	1	-3	/
COc1ccc(NC(=O)CN(C)C(=O)c2cc(C)on2)cc1	678*	/	/	/	/	/	0
SMILES	SUMO Mot1 rescue	NALP1 yeast inh	VIM-2 inhibitor	DNA FID counter	UBC9 SUMO inh	IMP-1 inhibitor	Mot1 SUMO dose
CC(NC(=O)c1cccc(N(C)C)c1)c1ccc(-n2ccnc2)cc1 (centres undefined)	18	2	1	-13	20	-1	/
O=c1[nH]c2cc3c(cc2cc1C(c1nnnn1Cc1ccccc1)N1CCCCCC1)OCCO3 (centres undefined)	-2	-30	1	-4	24	0	/
CC(C)NC(=O)c1c(CSc2ccccc2)noc1C(=O)NCc1ccccc1	-16	16	/	/	-32	/	/
CC(C)N1C(=O)CC(Nc2ccc(N3CCOCC3)cc2)C1=O (centres undefined)	11	6	-2	-17	-14	-8	/
O=C(N/N=C/c1cccc([N+](=O)[O-])c1)C1COc2ccccc2O1 (centres undefined)	678*	14	-3	-1	9	-2	0
CC(=O)c1ccc(NC(=O)NCc2ccc(F)cc2)cc1	3	9	-1	-2	28	-3	/
Cc1ccccc1NC(=O)c1cccc(NC(=O)CCC(=O)O)c1	-7	12	-3	-13	7	-2	/
CCOC(=O)c1ccccc1NC(=O)CSc1ccc(-c2ccccn2)nn1	783*	13	-1	-24	-18	-3	0
CC1CCCCN1CCCNc1ccc(C(CC(N)=O)NC(=O)Cc2ccc(Br)cc2)cc1[N+](=O)[O-] (centres undefined)	-5	25	-2	20	-2	-1	/
COc1cccc(/C=N/N2C(=O)CSC2=S)c1O	-15	8	-3	5	16	1	/
CCCCn1c(N)c(N(Cc2ccccc2OC)C(=O)COc2ccccc2C#N)c(=O)[nH]c1=O	-5	17	1	-14	7	2	/
Cc1cccc(NC(=O)CCc2ccccc2)c1	520*	-3	-2	-6	13	-2	0
CCOC(=O)c1ccc(NC(=S)NCc2ccco2)cc1	-9	-1	-2	-5	11	-2	/
COCCN(Cc1ccccc1)C(=O)C1CCN(S(=O)(=O)c2ccc3c(c2)OCCO3)CC1	45	/	/	/	/	/	/
S=c1[nH]nc(-c2ccccn2)n1/N=C/c1ccccc1	369*	-13	-1	3	-5	-2	0
CCOC(=O)c1cc2c(ccn2-c2ccc(F)cc2)n1CC(=O)N1CCN(C(=O)c2ccco2)CC1	378*	10	-2	-5	21	-6	-1
Oc1c(Br)cc(Br)cc1C=Nc1cccnc1	481*	45*	-1	3	34	28*	-1
Cc1c(C(=O)N2CCN(CCc3ccccc3)CC2)oc2ccccc12	707*	10	-1	-13	-19	-3	-1
COc1ccc(S(=O)(=O)NC(C)C(=O)NCc2ccccn2)cc1OC (centres undefined)	1	3	-3	-3	2	-5	/
O=C(O)c1ccc(S(=O)(=O)N2CCCC2)cc1	-6	7	-2	4	2	-3	/
O=C(N/C(=C\c1cccs1)C(=O)N1CCOCC1)c1cccs1	7	1	0	0	10	-2	/

Source: PubChem BioAssay
